Test results taken from ChEMBL document CHEMBL4373685, “High affinity rigidified AT2 receptor ligands with indane scaffolds” (Medchemcomm, 2019).
One block for each compound: values may come before it. Calls of active or inactive are those of the source. The rule behind the calls is not given here.

Assays:
[1] = Displacement of [125I]-Ang2 from AT2 receptor in porcine uterine myometrial membranes after 1.5 hrs by gamma scintillation gamma scintillation counting analysis; design: species or system Sus scrofa
Method in brief: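 Pig uterine myometrial membranes (10 mg original tissue per tube) with 1 μM losartan to block AT1. Incubated 25 °C for 1.5 h, then filtered and counted by γ-counter. Nonspecific binding with 1 μM Ang II.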

NG108-15 [2] = assay: Agonist activity at AT2 receptor in mouse/rat NG108-15 cells assessed as neurite growth at 10 nM after 3 days by phase contrast microscopic analysis; type: cell-based
Method in brief: (§1)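 NG108-15 neuroblastoma x glioma cells, passages 18–25, in DMEM with 10% FBS and HAT at 37 °C, 7% CO2. Seeded at 3.6 × 10^4 cells per 35 mm dish. Dosed once daily for 3 days starting 24 h after plating; where used, 10 μM PD 123319 was added 30 min before compound. On day 4, phase-contrast micrographs were taken. Cells with a neurite longer than the cell body were scored as % of at least 400 cells. Three independent experiments in duplicate, two-way ANOVA.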

NG108-15 [3] = assay: Agonist activity at AT2 receptor in mouse/rat NG108-15 cells assessed as neurite growth at 10 nM after 3 days in presence of PD123319 by phase contrast microscopic analysis; type: cell-based; method in brief: as §1
NG108-15 [4] = assay: Antagonist activity at AT2 receptor in mouse/rat NG108-15 cells assessed as inhibition of angiotensin-2 induced neurite growth at 100 nM after 3 days in presence of angiotensin-2 by phase contrast microscopic analysis; type: cell-based
Method in brief: (§2)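 NG108-15 cells seeded at 3.6 × 10^4 per 35 mm dish. Compound given once daily for 3 days, starting 24 h after plating, 30 min before 100 nM Ang II. On day 4, phase-contrast micrographs were taken. Cells bearing a neurite longer than the cell body were counted as % of at least 400 cells. Three independent experiments in duplicate, two-way ANOVA.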

NG108-15 [5] = assay: Antagonist activity at AT2 receptor in mouse/rat NG108-15 cells assessed as inhibition of angiotensin-2 induced neurite growth at 10 nM after 3 days in presence of angiotensin-2 by phase contrast microscopic analysis; type: cell-based; method in brief: as §2

SMILES: CCCCOC(=O)NS(=O)(=O)c1cc2c(cc1-c1ccc(Cn3ccnc3)cc1)CCC2C(C)C (single isomer, unassigned; (+)) [listing 2 of 2 here]
- Activity (NG108-15 [2]): Active
- Activity (NG108-15 [3]): inactive

SMILES: CCCCOC(=O)NS(=O)(=O)c1cc2c(cc1-c1cccc(Cn3ccnc3)c1)CCC2C(C)C (single isomer, unassigned; (+)) [listing 2 of 2 here]
- inhibition (NG108-15 [4]): Active
- inhibition (NG108-15 [5]): Active

SMILES: CCCCOC(=O)NS(=O)(=O)c1ccc2c(c1-c1ccc(Cn3ccnc3)cc1)CCC2C(C)C (single isomer, unassigned; (+)) [listing 2 of 2 here]
- inhibition (NG108-15 [4]): Active
- inhibition (NG108-15 [5]): Active

SMILES: CCCCOC(=O)NS(=O)(=O)c1cc2c(cc1-c1ccc(Cn3ccnc3)cc1)CCC2C(C)C (single isomer, unassigned; (-)) [listing 2 of 2 here]
- Activity (NG108-15 [2]): Active
- Activity (NG108-15 [3]): inactive

SMILES: CCCCOC(=O)NS(=O)(=O)c1cc2c(cc1-c1cccc(Cn3ccnc3)c1)CCC2C(C)C (single isomer, unassigned; (-)) [listing 2 of 2 here]
- Activity (NG108-15 [2]): Active
- Activity (NG108-15 [3]): inactive

SMILES: CCCCOC(=O)NS(=O)(=O)c1ccc2c(c1-c1ccc(Cn3ccnc3)cc1)CCC2C(C)C (single isomer, unassigned; (-)) [listing 2 of 2 here]
- Activity (NG108-15 [2]): Active
- Activity (NG108-15 [3]): inactive

SMILES: CCCCOC(=O)NS(=O)(=O)c1ccc2c(c1-c1cccc(Cn3ccnc3)c1)CCC2C(C)C (single isomer, unassigned; (-)) [listing 2 of 2 here]
- inhibition (NG108-15 [4]): Active
- inhibition (NG108-15 [5]): Active

SMILES: CCCCOC(=O)NS(=O)(=O)c1ccc2c(c1-c1cccc(Cn3ccnc3)c1)CCC2C(C)C (stereo in doubt; 8b) [listing 2 of 2 here]
- inhibition (NG108-15 [4]): Active
- inhibition (NG108-15 [5]): Active

Further lines, results first:

- Ki [1]: 2.8 nM
SMILES: CCCCOC(=O)NS(=O)(=O)c1ccc2c(c1-c1ccc(Cn3ccnc3)cc1)CCC2C(C)C (single isomer, unassigned; (+)) [listing 1 of 2 here]

- Ki [1]: 3.2 nM
SMILES: CCCCOC(=O)NS(=O)(=O)c1cc2c(cc1-c1cccc(Cn3ccnc3)c1)CCC2C(C)C (single isomer, unassigned; (+)) [listing 1 of 2 here]

- Ki [1]: 2.2 nM
SMILES: CCCCOC(=O)NS(=O)(=O)c1cc2c(cc1-c1ccc(Cn3ccnc3)cc1)CCC2C(C)C (single isomer, unassigned; (+)) [listing 1 of 2 here]

- Ki [1]: 127 nM
SMILES: CCCCOC(=O)NS(=O)(=O)c1ccc2c(c1-c1ccc(Cn3ccnc3)cc1)CCC2C(C)C (single isomer, unassigned; (-)) [listing 1 of 2 here]

- Ki [1]: 223 nM
SMILES: CCCCOC(=O)NS(=O)(=O)c1ccc2c(c1-c1cccc(Cn3ccnc3)c1)CCC2C(C)C (single isomer, unassigned; (-)) [listing 1 of 2 here]

- Ki [1]: 7 nM
SMILES: CCCCOC(=O)NS(=O)(=O)c1cc2c(cc1-c1cccc(Cn3ccnc3)c1)CCC2C(C)C (single isomer, unassigned; (-)) [listing 1 of 2 here]

- Ki [1]: 5.9 nM
SMILES: CCCCOC(=O)NS(=O)(=O)c1cc2c(cc1-c1ccc(Cn3ccnc3)cc1)CCC2C(C)C (single isomer, unassigned; (-)) [listing 1 of 2 here]

- Ki [1]: 53.5 nM
SMILES: CCCCOC(=O)NS(=O)(=O)c1ccc2c(c1-c1cccc(Cn3ccnc3)c1)CCC2C(C)C (stereo in doubt; 8b) [listing 1 of 2 here]
